# Assay results published in ChEMBL document CHEMBL5154934, “Structure-Guided Design of Potent Spirocyclic Inhibitors of Severe Acute Respiratory Syndrome Coronavirus-2 3C-like Protease” (J Med Chem, 2022).
# Activity calls are given as the source filed them. No cut-off for these calls is given here.
# Legend:
# [1] = Cytotoxicity against african green monkey Vero E6 cells; format: toxicity, cell-based, Vero C1008; settings: chlorocebus sabaeus
# [2] = biological target: Replicase polyprotein 1ab (Severe acute respiratory syndrome coronavirus 2, UniProt P0DTD1); assay: Inhibition of N-terminal His6-tagged SARS-CoV2 Wuhan-Hu-1 3C-like protease […] expressed in Escherichia coli BL21 (DE3) cells using FAM-SAVLQ/SG-QXL520 as substrate by FRET enzyme assay
# Procedure, shortened: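 Enzyme was full-length codon-optimized N-terminal His6 protease from pET-28a. It was preincubated with serial inhibitor dilutions, or DMSO, for 1 h at 37°C in 20 mM HEPES pH 8 with 200 mM NaCl, 0.4 mM EDTA, 60% glycerol and 6 mM DTT. FAM-SAVLQ/SG-QXL520 was then added and fluorescence (ex 480/em 520 nm) read after 1 h. Readings were background-subtracted. IC50 came from a variable-slope fit, mean ± SD of ≥3 replicates.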
# [3] = Inhibition of MERS-CoV 3C-like protease incubated for 30 mins by FRET enzyme assay; design: species or system Middle East respiratory syndrome-related coronavirus
# [4] = system: SARS-CoV-2; assay: Antiviral activity against SARS-CoV-2 3C-like measured after 24 hrs; format: functional, organism-based; settings: Severe acute respiratory syndrome coronavirus 2, 24 h
# [5] = system: SARS-CoV-2; assay: Antiviral activity against N-terminal His6-tagged SARS-CoV-2 3C-like protease […] HEK293T cells measured after 24 hrs by cell based replicon assay; format: functional, organism-based; settings: Severe acute respiratory syndrome coronavirus 2
# [6] = Safety index, ratio of CC50 for cytotoxicity against Vero E6 cells to EC50 for antiviral activity against SARS-CoV-2 Wuhan-Hu-1; format: toxicity, cell-based, Vero C1008; settings: monkey, read-out: Ratio CC50/EC50
Structure (SMILES),CC50 [1] [µM],IC50 [2] [µM],IC50 [3] [µM],EC50 [4] [µM],Activity [5],selectivity ratio [6]
CC(C)C[C@H](NC(=O)OC1CC2(C1)CN(C(=O)C(C)C)C2)C(=O)N[C@@H](C[C@H]1CCNC1=O)C(=O)C(O)S(=O)(=O)O (stereo partly specified),> 100,,,,,
CC(C)C[C@H](NC(=O)OC1CC2(CCN(C(=O)Cc3ccccc3)CC2)C1)C(=O)N[C@@H](C[C@H]1CCNC1=O)C(=O)C(O)S(=O)(=O)O (stereo partly specified),> 100,,,,,
CC(C)C[C@H](NC(=O)OCC1CN(C(=O)OC(C)(C)C)C1)C(=O)N[C@H](C=O)C[C@H]1CCNC1=O,> 100,0.41,0.49,0.38,Active,
CC(C)C[C@H](NC(=O)OC1CC2(CCN(C(=O)Cc3ccccc3)CC2)C1)C(=O)N[C@H](C=O)C[C@H]1CCNC1=O,> 100,0.35,0.7,,,
CC(C)C[C@H](NC(=O)OC1CC2(CCN(C(=O)OC(C)(C)C)C2)C1)C(=O)N[C@@H](C[C@H]1CCNC1=O)C(=O)C(O)S(=O)(=O)O (stereo partly specified),> 100,,,,,
CC(C)C[C@H](NC(=O)OC1CC2(C1)CN(C(=O)Cc1ccccc1)C2)C(=O)N[C@H](C=O)C[C@H]1CCNC1=O,> 100,0.26,0.21,,,
CC(C)C[C@H](NC(=O)OC1CC2(CCN(S(C)(=O)=O)CC2)C1)C(=O)N[C@H](C=O)C[C@H]1CCNC1=O,> 100,0.24,0.37,,,
CC(C)C[C@H](NC(=O)OC1(C)CN(C(=O)OC(C)(C)C)C1)C(=O)N[C@H](C=O)C[C@H]1CCNC1=O,> 100,3.65,3.45,,,
CC(C)C[C@H](NC(=O)OC1CC2(CCN(C(=O)C(C)C)CC2)C1)C(=O)N[C@H](C=O)C[C@H]1CCNC1=O,> 100,0.38,0.65,,,
CC(C)C[C@H](NC(=O)OC1CC2(CCN(C#N)CC2)C1)C(=O)N[C@H](C=O)C[C@H]1CCNC1=O,> 100,0.32,0.56,,,
CC(C)C[C@H](NC(=O)OCC1CN(C(=O)Cc2ccccc2)C1)C(=O)N[C@@H](C[C@H]1CCNC1=O)C(=O)C(O)S(=O)(=O)O (stereo partly specified),> 100,,,,,
CC(C)C[C@H](NC(=O)OC1CC2(C1)CN(S(C)(=O)=O)C2)C(=O)N[C@@H](C[C@H]1CCNC1=O)C(=O)C(O)S(=O)(=O)O (stereo partly specified),> 100,,,,,
CC(C)C[C@H](NC(=O)OCC1CN(S(C)(=O)=O)C1)C(=O)N[C@@H](C[C@H]1CCNC1=O)C(=O)C(O)S(=O)(=O)O (stereo partly specified),> 100,,,,,
CC(C)C[C@H](NC(=O)OC1CCC2(C1)CN(C(=O)OC(C)(C)C)C2)C(=O)N[C@H](C=O)C[C@H]1CCNC1=O (stereo partly specified),> 100,1.25,1.01,,,
CC(C)C[C@H](NC(=O)OC1CC2(CCN(C(=O)OC(C)(C)C)CC2)C1)C(=O)N[C@@H](C[C@H]1CCNC1=O)C(=O)C(O)S(=O)(=O)O (stereo partly specified),> 100,,,0.08,Active,1250
CC(C)C[C@H](NC(=O)OC1CC2(C1)CN(C(=O)OC(C)(C)C)C2)C(=O)N[C@@H](C[C@H]1CCNC1=O)C(=O)C(O)S(=O)(=O)O (stereo partly specified),> 100,,,,,
CC(C)C[C@H](NC(=O)OC1CC2(CCN(C(=O)OC(C)(C)C)CC2)C1)C(=O)N[C@H](C=O)C[C@H]1CCNC1=O,> 100,0.36,1.2,0.09,Active,1250
CC(C)C[C@H](NC(=O)OC1CC2(CCN(S(C)(=O)=O)CC2)C1)C(=O)N[C@@H](C[C@H]1CCNC1=O)C(=O)C(O)S(=O)(=O)O (stereo partly specified),> 100,,,,,

Structure (SMILES),CC50 [1] [µM],IC50 [2] [µM],IC50 [3] [µM],EC50 [4] [µM],Activity [5],selectivity ratio [6]
[2H]C([2H])(OC(=O)N[C@@H](CC(C)C)C(=O)N[C@H](C=O)C[C@H]1CCNC1=O)C1CN(C(=O)OC(C)(C)C)C1,> 100,0.33,0.35,,,
CC(C)C[C@H](NC(=O)OC1CC2(C1)CN(C(=O)C(C)C)C2)C(=O)N[C@H](C=O)C[C@H]1CCNC1=O,> 100,1.15,0.35,,,
CC(C)C[C@H](NC(=O)OC1CN(C(=O)OC(C)(C)C)C1)C(=O)N[C@H](C=O)C[C@H]1CCNC1=O,> 100,2.5,1.65,,,
CC(C)C[C@H](NC(=O)OC1CN(C(=O)OC(C)(C)C)C1)C(=O)N[C@@H](C[C@H]1CCNC1=O)C(=O)C(O)S(=O)(=O)O (stereo partly specified),> 100,,,,,
CC(C)C[C@H](NC(=O)OCC1CN(C(=O)OC(C)(C)C)C1)C(=O)N[C@@H](C[C@H]1CCNC1=O)C(=O)C(O)S(=O)(=O)O (stereo partly specified),> 100,,,0.43,Active,
[2H]C([2H])(OC(=O)N[C@@H](CC(C)C)C(=O)N[C@@H](C[C@H]1CCNC1=O)C(=O)C(O)S(=O)(=O)[O-])C1CN(C(=O)OC(C)(C)C)C1.[Na+] (stereo partly specified),> 100,,,,,
CC(C)C[C@H](NC(=O)OC1CC2(CCN(C(=O)OC(C)(C)C)C2)C1)C(=O)N[C@H](C=O)C[C@H]1CCNC1=O (stereo partly specified),> 100,,0.7,,,
CC(C)C[C@H](NC(=O)OCC1CN(C(=O)C2CC3CCC2C3)C1)C(=O)N[C@@H](C[C@H]1CCNC1=O)C(=O)C(O)S(=O)(=O)O (stereo partly specified),> 100,,,,,
CC(C)C[C@H](NC(=O)OC1CC2(C1)CN(C(=O)OC(C)(C)C)C2)C(=O)N[C@H](C=O)C[C@H]1CCNC1=O,> 100,3.3,1.5,,,
CC(C)C[C@H](NC(=O)OC1CC2(C1)CN(C(=O)Cc1ccccc1)C2)C(=O)N[C@@H](C[C@H]1CCNC1=O)C(=O)C(O)S(=O)(=O)O (stereo partly specified),> 100,,,,,
CC(C)C[C@H](NC(=O)OCC1CN(C(=O)C2CC3CCC2C3)C1)C(=O)N[C@H](C=O)C[C@H]1CCNC1=O (stereo partly specified),> 100,0.52,0.19,,,
CC(C)C[C@H](NC(=O)OC1(C)CN(C(=O)OC(C)(C)C)C1)C(=O)N[C@@H](C[C@H]1CCNC1=O)C(=O)C(O)S(=O)(=O)O (stereo partly specified),> 100,,,,,
CC(C)C[C@H](NC(=O)OC1CCC2(C1)CN(C(=O)OC(C)(C)C)C2)C(=O)N[C@@H](C[C@H]1CCNC1=O)C(=O)C(O)S(=O)(=O)O (stereo partly specified),> 100,,,,,
CC(C)C[C@H](NC(=O)OCC1CN(C(=O)Cc2ccccc2)C1)C(=O)N[C@H](C=O)C[C@H]1CCNC1=O,> 100,0.83,0.28,,,
CC(C)C[C@H](NC(=O)OC1CC2(CCN(C(=O)C(C)C)CC2)C1)C(=O)N[C@@H](C[C@H]1CCNC1=O)C(=O)C(O)S(=O)(=O)O (stereo partly specified),> 100,,,,,
CC(C)C[C@H](NC(=O)OC1CC2(C1)CN(S(C)(=O)=O)C2)C(=O)N[C@H](C=O)C[C@H]1CCNC1=O,> 100,0.68,0.22,,,
CC(C)C[C@H](NC(=O)OCC1CN(S(C)(=O)=O)C1)C(=O)N[C@H](C=O)C[C@H]1CCNC1=O,> 100,4.95,1.4,,,
CC(C)C[C@H](NC(=O)OC1CC2(CCN(C#N)CC2)C1)C(=O)N[C@@H](C[C@H]1CCNC1=O)C(=O)C(O)S(=O)(=O)O (stereo partly specified),> 100,,,,,
